Calls of active or inactive are those of the source. The calls are words filed in the database; no cut-off is given here.

The record followed here is ChEMBL document CHEMBL3244351, “Aroyl- and arylisoquinolineacetic acids as antiinflammatory agents” (1978).

For test [1], the system named is Rattus norvegicus. In words: Antiinflammatory activity in Evans blue carrageenan-induced pleural effusion rat model assessed as decrease in volume of pleural fluid at 100 mg/kg relative to control. More on the design: scale not given: the % may be the effect or the level left.
For test [2], the system named is Rattus norvegicus. Nature of the test: Antiinflammatory activity in adjuvant-induced arthritic rat chronic inflammation model assessed as […] at 31.6 mg/kg. Type of test: functional, organism-based. More on the design: dose 31.6 mg/kg.
For test [3], the system named is Rattus norvegicus. Nature of the test: Antiinflammatory activity in carrageenan-induced rat assessed as efficacy ratio for reduction in pleural effusion at 316 mg/kg, po after 5 hrs by Evans blue assay relative to control. Type of test: functional. In outline:
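Rats given 316 mg/kg orally (two rats), then intrapleural injection of 5 mL 0.075% Evans blue/0.5% carrageenan type 7. Pleural effusion volume measured at 5 h. Efficacy ratio is control effusion volume divided by treated effusion volume, judged by sequential analysis; a ratio ≥1.30 counts as active.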

Consider `NC(=O)Cc1cc2ccccc2c(-c2ccc(Cl)cc2)n1`, for which the Activity in the test on Rattus norvegicus [1] came to 22%. For the same molecule, the outcome in the test with Rattus norvegicus [2] was inactive.
As for `CCCCC1C(=O)N(c2ccccc2)N(c2ccccc2)C1=O`, the outcome with Rattus norvegicus [2] was Active.
As to `Br.CCOC(=O)Cc1cc2ccccc2cn1`, in the test on Rattus norvegicus [3], the T/C came to 1.2.
Take `O=C(O)c1ccc2ccccc2c1` [BETA-NAPHTOIC ACID]: in the test with Rattus norvegicus [3], the T/C was found to be 1.13. In the test on Rattus norvegicus [1], the outcome was inactive.
Take `Br.Cc1cc2ccccc2c(C(=O)c2ccccc2)n1`: the T/C in the test on Rattus norvegicus [3] turned out to be 0.93. In addition, the result in the test on Rattus norvegicus [1] was inactive.
For `NC(=O)Cc1cnc(-c2ccccc2)c2ccccc12`, the Activity in the test on Rattus norvegicus [1] came out at 9%.
With `O=C(O)c1cc2ccccc2c(-c2ccccc2)n1`, the T/C in the test on Rattus norvegicus [3] is 1.26. In addition, the outcome in the test on Rattus norvegicus [1] was inactive.
With `NC(=O)Cc1cc2ccccc2c(-c2ccccc2)n1`, the T/C in the test with Rattus norvegicus [3] came to 1.33. Further, in the test on Rattus norvegicus [1], the Activity is 14%.
For the molecule `O=C(O)c1cc2ccccc2c(C(=O)c2ccccc2)n1`, the T/C with Rattus norvegicus [3] came out at 1.28.
As to `Br.O=C(c1ccccc1)c1ccccn1`, the T/C in the test on Rattus norvegicus [3] turned out to be 1.23. Moreover, in the test on Rattus norvegicus [1], the result was inactive.
As for `Br.CCOC(=O)c1cc2ccccc2cn1`, the T/C with Rattus norvegicus [3] amounted to 1.97. In the test with Rattus norvegicus [1], the Activity was found to be 1%.
For `Br.O=C(c1ccccc1)c1nccc2ccccc12` the same measures were 0.83 and “inactive”.
`NC(=O)Cc1cc2ccccc2c(C(=O)c2ccccc2)n1`: in the test on Rattus norvegicus [3], the T/C is listed as 0.9. Moreover, in the test on Rattus norvegicus [1], the result was inactive.
As to `CCOC(=O)c1nc(-c2ccccc2)c2ccccc2c1OC(C)=O`, in the test on Rattus norvegicus [3], the T/C is 1.06. Besides, the result in the test on Rattus norvegicus [1] was inactive.
